Data reported in ChEMBL document CHEMBL3124940, “Design, synthesis and biological evaluation of D-ring opened galantamine analogs as multifunctional anti-Alzheimer agents” (Eur J Med Chem, 2014).
Activity calls are given as the source filed them.

Tests used:
PC-12 = experiment: Neuroprotective activity in rat PC12 cells assessed as decrease in amyloid beta (1 to 42)-induced cytotoxicity at 0.08 to 10 uM after 24 hrs by MTT assay; format: functional, cell-based
Summary of the method: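 PC12 cells grown in F-12 with 10% FBS, 37 °C, 5% CO2. Seeded at 2000 cells/well for 24 h. Aβ42 pretreated with HFIP, then brought to 100 μM in medium and held at 4 °C for 24 h. Compound (final […]–10 μM, DMSO <0.5%) given with Aβ42 (final 5 μM) for 24 h. MTT 4 h, formazan read at 540 nm. Expressed as % of control; three independent trials, mean ± SEM.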

Rattus norvegicus [1] = experiment: Antialzheimer activity in Wistar rat scopolamine-induced cognition impairment model assessed as decrease in amount of errors plus baits not found during exploration at 1 umol/100 g body weight, ip treated for 5 mins prior to scopolamine-challenge measured after 20 to 120 mins by eight-arm radial maze test; format: functional, organism-based
Summary of the method: (§1)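 Female 60-day-old Wistar rats (Han:Wist) trained in an eight-arm radial maze to error-free trials under 60 s on three consecutive days; each animal served as its own control. Test agent given i.p. in saline 5 min before scopolamine (0.05 mg/100 g b. wt., i.p. in saline). Errors plus baits not found after 10 min, and total searching time, recorded before and 20, 60, 120 min after scopolamine; n = 14, mean ± SEM.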

Rattus norvegicus [2] = experiment: Antialzheimer activity in Wistar rat scopolamine-induced cognition impairment model assessed as total exploration time at 1 umol/100 g body weight, ip treated for 5 mins prior to scopolamine-challenge by eight-arm radial maze test relative to control; format: functional; summary of the method: as §1
[3] = target: Amyloid-beta precursor protein (Homo sapiens) (UniProt P05067); experiment: Inhibition of amyloid beta (1 to 42) aggregation (unknown origin) at 5 to 100 uM after 1 hr by thioflavin T fluorescence assay
Summary of the method: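 Aβ42 stock 200 μM in DMSO, centrifuged 12,000 rpm 10 min; supernatant used. ThT in 50 mM glycine-NaOH pH 8.5 then added. Fluorescence read at ex 430 / em 488 nm. Curcumin as positive control.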

Amyloid-beta precursor protein (Homo sapiens), sequence (P05067 whole entry): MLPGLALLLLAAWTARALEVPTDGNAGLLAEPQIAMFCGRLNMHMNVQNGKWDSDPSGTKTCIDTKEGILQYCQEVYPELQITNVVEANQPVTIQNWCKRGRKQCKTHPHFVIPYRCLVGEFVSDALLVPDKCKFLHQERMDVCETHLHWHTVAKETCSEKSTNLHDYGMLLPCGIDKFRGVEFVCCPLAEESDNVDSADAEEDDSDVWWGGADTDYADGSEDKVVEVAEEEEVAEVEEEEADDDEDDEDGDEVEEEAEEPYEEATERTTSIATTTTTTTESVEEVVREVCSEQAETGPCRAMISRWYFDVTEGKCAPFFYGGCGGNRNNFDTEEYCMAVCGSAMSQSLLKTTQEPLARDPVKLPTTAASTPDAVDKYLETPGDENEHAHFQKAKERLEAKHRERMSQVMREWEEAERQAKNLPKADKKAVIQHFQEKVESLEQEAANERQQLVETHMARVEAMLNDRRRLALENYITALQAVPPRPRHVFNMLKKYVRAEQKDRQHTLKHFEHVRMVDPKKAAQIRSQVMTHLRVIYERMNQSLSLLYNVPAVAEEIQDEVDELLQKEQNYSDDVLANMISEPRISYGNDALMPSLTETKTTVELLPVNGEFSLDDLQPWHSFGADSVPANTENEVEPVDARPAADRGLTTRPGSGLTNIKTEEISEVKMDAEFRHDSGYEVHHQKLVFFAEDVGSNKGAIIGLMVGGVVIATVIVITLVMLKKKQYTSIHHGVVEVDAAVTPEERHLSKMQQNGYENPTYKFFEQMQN

COc1ccc2c3c1O[C@H]1C[C@@H](O)C=C[C@@]31CCN(C)C2
inactive: Activity (PC-12) | Activity (Rattus norvegicus [1]) | Activity (Rattus norvegicus [2]) | inhibition [3]
